Laboratory results published in paper PMC4780725 (Drug Design, Development and Therapy, 2016).

Tests used:
[1] = system: p65 nuclear translocation in SGC-7901 cells; assay: p65 nuclear translocation, Western blot of nuclear extracts, SGC-7901; format: cell-based, human; details: SGC-7901, pretreatment 60 minutes, TNF-α 1 ng/mL 60 minutes
Procedure, shortened: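 SGC-7901 cells were pretreated for 60 min with test compound (10 or 20 µM), a reference NF-κB inhibitor or DMSO, then stimulated with TNF-α at 1 ng/mL for 60 min. Cells were trypsinized and washed thrice in ice-cold PBS. Cytoplasmic extract came from Buffer A (10 min on ice) plus Buffer B (1 min) and a 16,000× g spin for 5 min; nuclear extract from the pellet in Buffer C for 40 min on ice. Nuclear p65 was normalized to Lamin B and cytoplasmic p65 to GAPDH.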

GES-1 cells = assay: MTT cell viability assay, GES-1 normal gastric mucosa epithelial cells; format: cell-based; details: Homo sapiens, GES1, 72 h, read-out: IC50 values of compounds on cells, GES-1
Procedure, shortened: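 GES-1 cells were grown in RPMI-1640 with 10% FBS at 37°C and 5% CO2, seeded at ~5,000 cells/well, then exposed for 72 h to 0.096, 0.48, 2.4, 12 and 60 µM compound. MTT was added for 4 h, formazan dissolved in DMSO, and absorbance read at 490 nm. Inhibition was calculated against the DMSO control, and IC50 is the concentration giving 50% inhibition. At least three independent experiments were run.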

[2] = system: p65 nuclear translocation in BGC-823 cells; assay: p65 nuclear translocation, immunofluorescence, BGC-823; format: cell-based, human; details: BGC-823, 20 µM, 60 minutes before TNF-α
Procedure, shortened: (§1)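 Cells were pretreated 60 min with DMSO, test compound (20 µM) or a reference NF-κB inhibitor (20 µM), then stimulated with TNF-α 1 ng/mL for 60 min. After an ice-cold PBS wash, cells were fixed 10 min at room temperature and blocked 1 h. They were incubated overnight at 4°C with rabbit anti-p65, then anti-rabbit Cy3 for 1 h in the dark, and DAPI for 5 min. Fluorescence microscopy at 20×10; p65 red and nuclei blue in merged images.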

SGC-7901 cells = assay: MTT cell viability assay, SGC-7901; format: cell-based, human; details: read-out: IC50 values of compounds on cells, SGC-7901, 72 hours, SGC-7901 gastric cancer cells
Procedure, shortened: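 SGC-7901 cells were seeded at ~5,000/well and exposed 72 h to test compound at 0.096, 0.48, 2.4, 12 and 60 µM. MTT was added for 4 h, formazan dissolved in DMSO and absorbance read at 490 nm. Inhibition ratio = (1 − A treated/A DMSO control) × 100%. IC50, the concentration giving 50% inhibition of proliferation, was calculated by curve fitting.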

[3] = system: SGC-7901 and BGC-823 cells; assay: Matrigel invasion assay; format: cell-based, human; details: 24 hours; Da0324 5 or 10 µM, curcumin 10 µM
Procedure, shortened: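 Transwell inserts were coated with Matrigel and air-dried for 2 h at room temperature. Cells at 1×10^6 cells/mL in serum-free RPMI-1640 with compound or DMSO were placed in the upper chamber, with RPMI-1640 plus 10% FBS below, for 24 h at 37°C. Cells on the lower surface were fixed, crystal violet-stained and counted by light microscopy as the mean of three fields, from three separate treatments.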

[4] = system: SGC-7901 or BGC-823 cells; assay: Clonogenic assay; format: cell-based, human; details: 5 µM, 24 hours treatment, then 7 days in fresh medium
Procedure, shortened: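 SGC-7901 or BGC-823 cells were exposed to test compound (2.5 or 5 µM) or DMSO for 24 h. The medium was then replaced with fresh medium and colonies grew for 7 days before crystal violet staining and photography.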

[5] = Stability in phosphate buffer by UV-visible absorption spectra; format: physicochemical; details: phosphate buffer pH 7.4, 250 to 600 nm, every 5 minutes for more than 25 minutes
Procedure, shortened: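 Test compound was dissolved and diluted in DMSO, then mixed into phosphate buffer at pH 7.4. Optical density from 250 to 600 nm was recorded every 5 min for more than 25 min.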

[6] = system: SGC-7901 or BGC-823 cells; assay: Cell cycle analysis by flow cytometry; format: cell-based, human; details: 24 hours
Procedure, shortened: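 Cells in RPMI-1640 with 10% FBS were exposed for 24 h to test compound (5 or 10 µM, or 20 µM for the reference) or DMSO. All cells were collected by trypsinization, PBS-washed, fixed in 75% ethanol for 1 h at −20°C, washed, and stained with PI for 15 min at 4°C in the dark. G0/G1, S and G2/M fractions were measured by FACS, from three separate treatments.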

[7] = system: NF-κB activation induced by TNF-α in BGC-823 cells; assay: Western blot of TNF-α-induced NF-κB activation; format: cell-based, human; details: BGC-823, 10 µM, 60 minutes pretreatment, TNF-α 1 ng/mL 15 minutes
Procedure, shortened: (§2)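 SGC-7901 or BGC-823 cells were pretreated 60 min with DMSO, test compound (5, 10 or 20 µM) or a reference NF-κB inhibitor (20 µM), then stimulated with TNF-α 1 ng/mL for 15 min. Whole-cell lysates were cleared at 12,000× g, 4°C, 10 min, and equal protein run on SDS-PAGE. Blots were probed overnight for p-IKK, IκB-α and p-IκB-α, then with HRP secondaries 1 h at 37°C. Densitometry normalised to IKK and GAPDH, respectively.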

[8] = system: caspase 3, bcl-2, bax in SGC-7901 cells; assay: Western blot of apoptosis-related proteins, SGC-7901; format: cell-based, human; details: SGC-7901, 10 µM, 24 hours
Procedure, shortened: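 SGC-7901 cells were exposed 24 h to DMSO, test compound (5, 10 or 20 µM) or a reference compound (20 µM). Lysates were cleared at 12,000× g, 4°C, and equal protein separated by SDS-PAGE. Blots were probed overnight for caspase 3, cleaved caspase 3, bax and bcl-2, with GAPDH as loading control. Bands were quantified by densitometry.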

[9] = system: p65 nuclear translocation in SGC-7901 cells; assay: p65 nuclear translocation, immunofluorescence, SGC-7901; format: cell-based, human; details: SGC-7901, 20 µM, 1 hour before TNF-α
Procedure, shortened: as §1

[10] = system: SGC-7901 or BGC-823 cells; assay: Apoptosis by Annexin-V/PI flow cytometry; format: cell-based, human; details: 10 or 20 µM, 24 hours
Procedure, shortened: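 SGC-7901 or BGC-823 cells in RPMI-1640 with 10% FBS at 37°C, 5% CO2, were treated 24 h with test compound (10 or 20 µM), a reference compound (20 µM) or DMSO. Cells were collected, washed twice in PBS, then stained with Annexin-V for 10 min in the dark and with PI for 5 min, and analysed by FACS. Annexin+/PI− cells were scored early apoptotic and Annexin+/PI+ late apoptotic/dead; three separate treatments.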

[11] = system: NF-κB activation induced by TNF-α in SGC-7901 cells; assay: Western blot of TNF-α-induced NF-κB activation; format: cell-based, human; details: SGC-7901, 10 µM, 60 minutes pretreatment, TNF-α 1 ng/mL 15 minutes
Procedure, shortened: as §2

SMILES	Nuclear p65 after TNF-α stimulation [1]	IC50 (GES-1 cells)	p65 nuclear translocation induced by TNF-α [2]	IC50 (SGC-7901 cells)	Invasion through Matrigel [3]	Colony formation [4]	Absorption intensity of the spectrum in phosphate buffer (degradation) [5]	Cells arrested in the G2/M phase ([6]; 20 µM)	Expression of p-IKK and p-IκB-α stimulated by TNF-α [7]	Caspase 3 level and cleavage [8]	p65 red fluorescence in cell nuclei after TNF-α [9]	Number of early- and late-period apoptotic cells [10]	Phosphorylation of IKK and IκB-α stimulated by TNF-α [11]	Cells arrested in the G2/M phase ([6]; 10 µM)
Cc1ccc2nc(NCCN)c3ncc(C)n3c2c1 [BMS345541, reference compound]	did not significantly increase	9.8 ± 2.5 µM	could inhibit the p65 nuclear translocation	7.8 ± 1.8 µM										
COc1cc(/C=C/C(=O)CC(=O)/C=C/c2ccc(O)c(OC)c2)ccc1O [CUR, curcumin, reference compound]		29.1 ± 3.8 µM			could similarly inhibit cell invasion	no significant effects	significantly decreased	~ 10%						
COc1cccc(/C=C/C(=O)/C=C/c2cccc(OC)c2OC)c1OC [Compound B19, (1E,4E)-1,5-bis(2,3-dimethoxyphenyl)penta-1,4-dien-3-one]		3.7 ± 1.9 µM												
COc1ccc(OC)c(/C=C2\CC/C(=C\c3ccc(O)c(OC)c3)C2=O)c1 [Da0324, (2E,5E)-2-(2,5-dimethoxybenzylidene)-5-(4-hydroxy-3-methoxybenzylidene)cyclopentanone]	did not significantly increase	27.3 ± 8.2 µM	could inhibit the p65 nuclear translocation		obviously inhibited the invasion	No colonies were visible	less degraded than curcumin		similarly inhibit the expression of p-IKK and p-IκB-α	significantly reduced caspase 3 and induced its cleavage	the red fluorescence did not increase in the cell nuclei	significantly higher than those of the curcumin-treated cells	significantly inhibit the phosphorylation of IKK and IκB-α	~30%
